Values after ≈ are worked out from the molar mass of the structure shown. Active and inactive are the calls of the source. No cut-off for these calls is given here. Residues, ends and D or L forms follow the SMILES beside them.
What was measured:
Enterococcus faecalis [1] = assay: Induction of aggregation of Enterococcus faecalis JH2SS harboring pMG2201 at 100 ng/ml; format: functional, organism-based
In short: (§1)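 Donor E. faecalis JH2SS carrying the plasmid, exposed 2 h to synthetic pheromone (cAD1, cPD1, cCF10, cOB1 or cAM373 at 100 ng/ml) or to FA2-2 culture filtrate. Aggregation (clumping) of cells scored visually afterwards. A short 10-min mating with FA2-2 followed induction.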

Enterococcus faecalis [2] = assay: Induction of aggregation of Enterococcus faecalis JH2SS harboring pMG2200 at 100 ng/ml; format: functional, organism-based; in short: as §1
Enterococcus faecalis [3] = assay: Induction of transfer of plasmid pAM714 in Enterococcus faecalis JH2SS at 100 ng/ml; format: functional, organism-based
In short: (§2)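 Donor E. faecalis JH2SS carrying pMG2200 and pAM714 was exposed for 2 h to a synthetic pheromone (cCF10 or cAD1, 100 ng/ml) to induce aggregation-mating. A short 10-min mating with recipient FA2-2 followed. Transfer frequency was scored as transconjugants per donor cell at the end of mating.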

Enterococcus faecalis [4] = assay: Induction of transfer of plasmid pMG2200 in Enterococcus faecalis JH2SS at 100 ng/ml; format: functional, organism-based; in short: as §2
Enterococcus faecalis [5] = assay: Antimicrobial activity against Enterococcus faecalis NKH15 harboring pMG2200-like and pMG2201-like plasmids after 24 hrs by agar dilution method; format: functional
In short: (§3)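 Agar dilution MICs on clinical E. faecalis isolates. Overnight Mueller-Hinton broth culture diluted 100-fold; ~5 × 10^5 cells inoculated onto Mueller-Hinton medium holding a concentration series of each drug. Incubated at 37°C and read at 24 h. Testing and interpretation follow CLSI (NCCLS) standards, with E. faecium ATCC 9790 as control strain.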

Enterococcus faecalis [6] = assay: Antimicrobial activity against Enterococcus faecalis NKH9 harboring pMG2200-like and pMG2201-like plasmids after 24 hrs by agar dilution method; format: functional; in short: as §3
Enterococcus faecalis [7] = assay: Antimicrobial activity against Enterococcus faecalis NKH6 harboring pMG2200-like and pMG2201-like plasmids after 24 hrs by agar dilution method; format: functional; in short: as §3
Enterococcus faecalis [8] = assay: Antimicrobial activity against Enterococcus faecalis NKH1 harboring pMG2200-like plasmid after 24 hrs by agar dilution method; format: functional; in short: as §3
Enterococcus faecalis [9] = assay: Antimicrobial activity against Enterococcus faecalis NKH14 harboring pMG2200-like and pMG2201-like plasmids after 24 hrs by agar dilution method; format: functional; in short: as §3
Enterococcus faecalis [10] = assay: Antimicrobial activity against Enterococcus faecalis NKH16 harboring pMG2200-like plasmid after 24 hrs by agar dilution method; format: functional; in short: as §3
Enterococcus faecalis [11] = assay: Antimicrobial activity against Enterococcus faecalis NKH10 harboring pMG2200-like and pMG2201-like plasmids after 24 hrs by agar dilution method; format: functional; in short: as §3
Enterococcus faecalis [12] = assay: Antimicrobial activity against Enterococcus faecalis NKH4 harboring pMG2200-like and pMG2201-like plasmids after 24 hrs by agar dilution method; format: functional; in short: as §3
Enterococcus faecalis [13] = assay: Antimicrobial activity against Enterococcus faecalis NKH8 harboring pMG2200-like and pMG2201-like plasmids after 24 hrs by agar dilution method; format: functional; in short: as §3
Enterococcus faecalis [14] = assay: Antimicrobial activity against Enterococcus faecalis NKH13 harboring pMG2200-like and pMG2201-like plasmids after 24 hrs by agar dilution method; format: functional; in short: as §3
Enterococcus faecalis [15] = assay: Antimicrobial activity against Enterococcus faecalis NKH3 harboring pMG2200-like and pMG2201-like plasmids after 24 hrs by agar dilution method; format: functional; in short: as §3
Enterococcus faecalis [16] = assay: Antimicrobial activity against Enterococcus faecalis NKH5 harboring pMG2200-like plasmid after 24 hrs by agar dilution method; format: functional; in short: as §3
Enterococcus faecalis [17] = assay: Antimicrobial activity against Enterococcus faecalis NKH11 harboring pMG2200-like plasmid after 24 hrs by agar dilution method; format: functional; in short: as §3
Enterococcus faecalis [18] = assay: Antimicrobial activity against Enterococcus faecalis NKH18 harboring pMG2200-like and pMG2201-like plasmids after 24 hrs by agar dilution method; format: functional; in short: as §3
Enterococcus faecalis [19] = assay: Antimicrobial activity against Enterococcus faecalis NKH2 harboring pMG2200-like and pMG2201-like plasmids after 24 hrs by agar dilution method; format: functional; in short: as §3
Enterococcus faecalis [20] = assay: Antimicrobial activity against Enterococcus faecalis NKH7 harboring pMG2200-like plasmid after 24 hrs by agar dilution method; format: functional; in short: as §3
Enterococcus faecalis [21] = assay: Antimicrobial activity against Enterococcus faecalis NKH12 harboring pMG2200-like and pMG2201-like plasmids after 24 hrs by agar dilution method; format: functional; in short: as §3
Enterococcus faecalis [22] = assay: Antimicrobial activity against Enterococcus faecalis NKH17 harboring pMG2200-like plasmid after 24 hrs by agar dilution method; format: functional; in short: as §3

Row | Molecule | Activity (Enterococcus faecalis [1]) | Activity (Enterococcus faecalis [2]) | MIC (Enterococcus faecalis [5]; NKH15, 24 h) [µg/mL] | MIC (Enterococcus faecalis [6]; NKH9, 24 h) [µg/mL] | MIC (Enterococcus faecalis [7]; NKH6, 24 h) [µg/mL] | MIC (Enterococcus faecalis [8]; NKH1, 24 h) [µg/mL] | MIC (Enterococcus faecalis [9]; NKH14, 24 h) [µg/mL] | MIC (Enterococcus faecalis [10]; NKH16, 24 h) [µg/mL] | MIC (Enterococcus faecalis [11]; NKH10, 24 h) [µg/mL] | MIC (Enterococcus faecalis [12]; NKH4, 24 h) [µg/mL] | MIC (Enterococcus faecalis [13]; NKH8, 24 h) [µg/mL] | MIC (Enterococcus faecalis [14]; NKH13, 24 h) [µg/mL] | MIC (Enterococcus faecalis [15]; NKH3, 24 h) [µg/mL] | MIC (Enterococcus faecalis [16]; NKH5, 24 h) [µg/mL] | MIC (Enterococcus faecalis [17]; NKH11, 24 h) [µg/mL] | MIC (Enterococcus faecalis [18]; NKH18, 24 h) [µg/mL] | MIC (Enterococcus faecalis [19]; NKH2, 24 h) [µg/mL] | MIC (Enterococcus faecalis [20]; NKH7, 24 h) [µg/mL] | MIC (Enterococcus faecalis [21]; NKH12, 24 h) [µg/mL] | MIC (Enterococcus faecalis [22]; NKH17, 24 h) [µg/mL] | also measured
1 | CC[C@H](C)[C@H](NC(=O)[C@H](C)N)C(=O)N[C@@H](Cc1ccccc1)C(=O)N[C@H](C(=O)N[C@@H](CC(C)C)C(=O)N[C@@H](C)C(=O)N[C@@H](CO)C(=O)O)[C@@H](C)CC (H-AIFILAS-OH) | inactive | inactive |  |  |  |  |  |  |  |  |  |  |  |  |  |  |  |  |  |  | 
2 | CSCC[C@H](NC(=O)[C@@H](NC(=O)[C@H](CC(C)C)NC(=O)[C@@H](N)Cc1ccccc1)C(C)C)C(=O)N[C@@H](Cc1ccccc1)C(=O)N[C@@H](CC(C)C)C(=O)N[C@@H](CO)C(=O)NCC(=O)O (H-FLVMFLSG-OH) | inactive | inactive |  |  |  |  |  |  |  |  |  |  |  |  |  |  |  |  |  |  | 
3 | CC(C)C[C@H](NC(=O)[C@H](CO)NC(=O)[C@H](Cc1ccccc1)NC(=O)[C@@H](N)CC(C)C)C(=O)N[C@H](C(=O)N[C@@H](CC(C)C)C(=O)N[C@@H](C)C(=O)NCC(=O)O)C(C)C (H-LFSLVLAG-OH) | Active | inactive |  |  |  |  |  |  |  |  |  |  |  |  |  |  |  |  |  |  | Activity (Enterococcus faecalis [3]): Active; Activity (Enterococcus faecalis [4]): inactive
4 | CC(C)C[C@H](NC(=O)[C@@H](NC(=O)[C@@H](NC(=O)[C@@H](N)CC(C)C)C(C)C)[C@@H](C)O)C(=O)N[C@H](C(=O)N[C@@H](Cc1ccccc1)C(=O)N[C@H](C(=O)O)C(C)C)C(C)C (H-LVTLVFV-OH) | inactive | Active |  |  |  |  |  |  |  |  |  |  |  |  |  |  |  |  |  |  | Activity (Enterococcus faecalis [3]): inactive; Activity (Enterococcus faecalis [4]): Active
5 | CC(C)C[C@H](NC(=O)[C@@H](NC(=O)[C@H](C)NC(=O)[C@@H](N)C(C)C)C(C)C)C(=O)N[C@H](C(=O)N[C@@H](CC(C)C)C(=O)NCC(=O)N[C@@H](C)C(=O)O)C(C)C (H-VAVLVLGA-OH) | inactive | inactive |  |  |  |  |  |  |  |  |  |  |  |  |  |  |  |  |  |  | 
6 | NC[C@H]1O[C@H](O[C@H]2[C@H](O)[C@@H](O[C@H]3O[C@H](CO)[C@@H](O)[C@H](N)[C@H]3O)[C@H](N)C[C@@H]2N)[C@H](O)[C@@H](O)[C@@H]1O [KANAMYCIN] |  |  | > 1020 | > 1020 | > 1020 | > 1020 | > 1020 | > 1020 | > 1020 | > 1020 | > 1020 | > 1020 | > 1020 | > 1020 | > 1020 | > 1020 | > 1020 | > 1020 | > 1020 | > 1020 | 
7 | CN[C@@H]1[C@H](O[C@H]2[C@H](O[C@H]3[C@H](O)[C@@H](O)[C@H](N=C(N)N)[C@@H](O)[C@@H]3N=C(N)N)O[C@@H](C)[C@]2(O)C=O)O[C@@H](CO)[C@H](O)[C@H]1O [STREPTOMYCIN] |  |  | 32 (≈ 55 µM) | 32 (≈ 55 µM) | 32 (≈ 55 µM) | 32 (≈ 55 µM) | 32 (≈ 55 µM) | 32 (≈ 55 µM) | 32 (≈ 55 µM) | 32 (≈ 55 µM) | 32 (≈ 55 µM) | 32 (≈ 55 µM) | 32 (≈ 55 µM) | 32 (≈ 55 µM) | 32 (≈ 55 µM) | 32 (≈ 55 µM) | 32 (≈ 55 µM) | 32 (≈ 55 µM) | 32 (≈ 55 µM) | 32 (≈ 55 µM) | 
8 | CN(C)[C@@H]1C(O)=C(C(N)=O)C(=O)[C@@]2(O)C(O)=C3C(=O)c4c(O)cccc4[C@@](C)(O)[C@H]3C[C@@H]12 [TETRACYCLINE] |  |  | 32 (≈ 72 µM) | 64 (≈ 144 µM) | 64 (≈ 144 µM) | 64 (≈ 144 µM) | 64 (≈ 144 µM) | 32 (≈ 72 µM) | 64 (≈ 144 µM) | 32 (≈ 72 µM) | 64 (≈ 144 µM) | 64 (≈ 144 µM) | 32 (≈ 72 µM) | 64 (≈ 144 µM) | 64 (≈ 144 µM) | 32 (≈ 72 µM) | 64 (≈ 144 µM) | 64 (≈ 144 µM) | 64 (≈ 144 µM) | 32 (≈ 72 µM) | 
9 | GENTAMICIN |  |  |  |  |  |  |  |  |  |  |  |  |  |  |  |  |  |  |  |  | MIC (Enterococcus faecalis [5]): > 1020 µg/mL; MIC (Enterococcus faecalis [6]): 1020 µg/mL; MIC (Enterococcus faecalis [7]): > 1020 µg/mL; MIC (Enterococcus faecalis [8]): > 1020 µg/mL; MIC (Enterococcus faecalis [9]): > 1020 µg/mL; MIC (Enterococcus faecalis [10]): > 1020 µg/mL; MIC (Enterococcus faecalis [11]): > 1020 µg/mL; MIC (Enterococcus faecalis [12]): > 1020 µg/mL; MIC (Enterococcus faecalis [13]): > 1020 µg/mL; MIC (Enterococcus faecalis [14]): > 1020 µg/mL; MIC (Enterococcus faecalis [15]): > 1020 µg/mL; MIC (Enterococcus faecalis [16]): > 1020 µg/mL; MIC (Enterococcus faecalis [17]): > 1020 µg/mL; MIC (Enterococcus faecalis [18]): > 1020 µg/mL; MIC (Enterococcus faecalis [19]): > 1020 µg/mL; MIC (Enterococcus faecalis [20]): > 1020 µg/mL; MIC (Enterococcus faecalis [21]): > 1020 µg/mL; MIC (Enterococcus faecalis [22]): > 1020 µg/mL

Reference: ChEMBL document CHEMBL1629622, “Isolation of VanB-type Enterococcus faecalis strains from nosocomial infections: first report of the isolation and identification of the pheromone-responsive plasmids pMG2200, Encoding VanB-type vancomycin resistance and a Bac41-type bacteriocin, and pMG2201, encoding erythromycin resistance and …” (2009)
